# Bioassay records (PubChem)
# FLuc act counter: affects firefly luciferase, flagging false hits in luciferase stimulation screens; ATPlite luciferase biochemical, luminescence, 10 min; 0 = ATP-free wells, 1 = DMSO control; activation factor at 10 µM; 200,000 tested, under 10 active; AID 1027;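 active = luciferase activation factor, scaled between plate controls, of at least 2 with compound at 10 µM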
# Target sequence (P08659 whole entry, looked up): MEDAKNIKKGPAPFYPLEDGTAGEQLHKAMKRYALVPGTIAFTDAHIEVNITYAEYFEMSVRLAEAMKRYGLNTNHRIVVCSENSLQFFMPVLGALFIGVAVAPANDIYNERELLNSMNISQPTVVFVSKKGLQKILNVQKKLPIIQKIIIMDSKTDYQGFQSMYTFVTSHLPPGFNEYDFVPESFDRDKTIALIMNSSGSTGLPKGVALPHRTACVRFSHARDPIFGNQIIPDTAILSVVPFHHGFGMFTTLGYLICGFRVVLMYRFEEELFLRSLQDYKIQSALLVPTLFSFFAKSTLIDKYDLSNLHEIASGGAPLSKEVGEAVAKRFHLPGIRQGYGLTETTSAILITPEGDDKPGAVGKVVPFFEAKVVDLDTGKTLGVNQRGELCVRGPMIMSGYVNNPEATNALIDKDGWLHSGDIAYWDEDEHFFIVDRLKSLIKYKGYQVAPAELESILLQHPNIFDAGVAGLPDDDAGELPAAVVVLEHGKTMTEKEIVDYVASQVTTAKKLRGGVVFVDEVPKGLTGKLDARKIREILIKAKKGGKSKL
#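 Assay system: Luciferase/luciferin reagent mix; Medium: PBS as buffer for the ATP substrate; Dosing: test compounds dosed from 2 mM stocks in 100% DMSO; Times: 10 min, room temperature; Signal: luminescence from luciferase reaction; Read-out: luciferase activation; Controls: No-ATP low control, compound-free enzyme-plus-ATP high control.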
# PPC-1+TRAIL kill: compounds killing PPC-1 cancer cells with TRAIL present (potentiator screen, no TRAIL-free arm); PPC-1 cells + TRAIL, ATPLite viability luminescence; cell killing (% activity), % at 4 µM or 5 µM; actives 0.41% (n = 220,000);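 active = cell killing above 50% in the first pass at 4 µM, then a duplicate retest at 5 µM averaging 50% or more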;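 note: plate controls were cells with TRAIL plus DMSO for no effect and medium-only wells lacking cells for full effect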
# TRAIL sens C8: sensitizes caspase-8 expressing cells to TRAIL. NB7+C8 cells + TRAIL, ATPlite viability luminescence. inhibition (viability loss, TRAIL sensitization), % at 10 µM. actives 1% (n = 360,000). AID 624354;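 active = compounds causing at least 50% loss of cell viability in the single-dose screen, relative to plate controls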
# FLuc inhib CS: inhibits firefly luciferase, flagging false hits in luciferase inhibition screens | P08659 | inhibition, % at 10 µM | actives 1.5% (n = 200,000) | ATPLite firefly luciferase biochemical luminescence, 10 min;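 active = inhibition above about 50% when tested at 10 µM, limit read from the data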
# Starred values were filed as active, the others as inactive; · = no result shown. Most compounds without a hit are left out; they make up all but 1.5% or so of the library.
SMILES,FLuc act counter,PPC-1+TRAIL kill,TRAIL sens C8,FLuc inhib CS
Cc1ccc2oc(C(=O)Nc3nnc(C)s3)c(C)c2c1,0.4,37.7,44.8,59.0*
Cc1c(C(=O)N2CCc3ccccc32)oc2ccccc12,0.3,28.4,60.5*,72.9*
CCOC(=O)c1nn(C)c(C)c1Cl,1,-6.1,-2.1,-1.3
Cc1ccc(NC(=O)C2C(=O)N(C)c3ccccc32)cc1 (centres undefined),0.2,26.8,-4.8,76.3*
C#Cc1cccc(Nc2nc(NCCOC)nc3ccsc23)c1,·,·,8.0,·
COc1ccc(C(=O)Nn2c(SCC(=O)N3CCC(C)CC3)nc3ccccc3c2=O)cc1,0.2,49.3,52.4*,75.1*
CC1CCN(c2ccc(NC(=O)c3ccc([N+](=O)[O-])o3)cc2)CC1,·,·,94.0*,·
O=C(Oc1c(CN2CCOCC2)cc(Cl)c2cccnc12)c1ccccc1Cl,1,10.0,54.4*,-4.2
O=C(COc1ccc(/C=N/NC(=O)c2cc3ccccc3o2)cc1Br)Nc1ccccc1,1,32.6,59.1*,-1.5
COc1ccccc1C(=O)NNC(=O)c1ccccc1[N+](=O)[O-],1,-4.4,-3.2,-2.9
Cc1ccc(C(=O)Nc2ccc3ncccc3c2)cc1,·,·,89.5*,·
COc1ccc2c(n1)Sc1nc3ccccc3nc1N2,·,18.7,77.0*,·
C(/CCc1ccccc1)=N\Nc1nc2ccccc2[nH]1,0.2,14.3,18.4,83.9*
O=C(N/N=C/c1ccsc1)c1ccccn1,0.5,-0.3,18.9,52.2*
O=C(C1CCN(C2CCN(Cc3ccc4c(c3)CCO4)CC2)CC1)N1CCOCC1,1.1,14.0,3.5,-6.2
CC1(c2nnc(Cc3ccccc3)o2)CC(c2ccc(C#N)cc2)=NO1 (centres undefined),·,·,-4.2,·
COc1ccc(C2=NN(C(=O)COC(=O)c3ccc(S(C)(=O)=O)c([N+](=O)[O-])c3)C(c3ccco3)C2)cc1 (centres undefined),·,·,90.2*,·
COc1ccc(-c2coc3cc(O)ccc3c2=O)cc1O,0.5,23.1,16.4,53.9*
CN(C(=O)CSc1nnc(NC2CCCCC2)s1)C1CCS(=O)(=O)C1 (centres undefined),1,21.2,-5.0,-3.3
CCN(CC)CCOC(=O)c1ccc(NC(=O)c2cccc(C)c2[N+](=O)[O-])cc1,1,18.4,-0.3,-4.4
c1ccc2cc(N3CCCCC3)ccc2c1,·,·,6.6,·
O=C(/C=C/Nc1ccc(Nc2ccccc2)cc1)c1cccs1,0.8,0.6,0.6,16.9
O=C(N/N=C/c1ccccc1C(F)(F)F)c1ccc(O)cc1,0.4,23.7,20.8,55.4*
CSc1ccc(/C=N/NC(=O)c2cccc(O)c2)cc1,0.1,54.5*,74.3*,91.1*
O=C(NC(Cc1ccc(F)cc1)C(=O)O)c1ccccc1 (centres undefined),1,18.1,-11.2,1.1
SMILES,FLuc act counter,PPC-1+TRAIL kill,TRAIL sens C8,FLuc inhib CS
NS(=O)(=O)c1ccc(N=Nc2c(-c3ccccc3)[nH]n(-c3nc(-c4ccccc4)cs3)c2=O)cc1,1.1,15.3,54.5*,-5.4
CCn1ccc(C(=O)NC2CCCC2)n1,·,·,-22.1,·
O=C(Nc1ccccc1N1CCN(c2ccc(F)cc2)CC1)C1CCCCC1,1.1,1.0,3.0,-5.3
N/C(=N\OC(=O)c1cccc2ccccc12)c1ccccn1,·,30.8,55.7*,·
CC(=O)N=c1sc2ccccc2n1C,1,17.4,0.9,-4.3
C/C(=N\Nc1ncc(Cl)cc1Cl)c1ccccn1,0.1,-2.8,89.0*,94.4*
COc1ccc(/C=N/Nc2cc(C)nc(-n3nc(C)cc3C)n2)c(OC)c1,1,23.6,54.5*,-3.7
CC(=O)c1cccc(N/C=C\C(=O)c2ccc(C)cc2)c1,0.1,61.5*,52.1*,91.2*
O=C(O)c1ccccc1N/N=C\c1ccnc2ccccc12,0.1,44.3,64.9*,89.4*
CCOc1ccc(OCc2cccc(C(=O)N3CCOCC3)c2)cc1,0.3,42.8,65.2*,72.1*
O=C(COC(=O)C(O)c1ccccc1)c1ccc2c(c1)OCCO2 (centres undefined),0.2,5.9,-2.8,84.0*
CC(C)CNC(=O)c1c2c(nc3ccccc13)-c1ccccc1CC2,1.1,20.0,8.3,-7.5
CCCC1=NN(c2ccc([N+](=O)[O-])cc2)C(=O)/C1=C/N(C)C,1,20.3,-1.0,-2.7
O=C(CSc1nnc(NC(=O)c2cccc(F)c2)s1)NC1CCCC1,·,·,19.7,·
CCN(CC(=O)Nc1c(F)cccc1F)C(=O)c1cc(S(=O)(=O)NCc2ccccc2)ccc1C,·,·,6.3,·
Cc1c(C(=O)O/N=C(\N)c2ccccn2)cccc1[N+](=O)[O-],·,47.8,74.9*,·
CC(/C=N/NC(=O)c1n[nH]c2c1CCC2)=C\c1ccccc1,0.5,20.1,47.1*,52.7*
CCC/C=N/NC(=O)c1cc(-c2ccccc2)nc2ccccc12,1,8.5,-0.5,4.0
O=C(Nc1nnc(SCC(=O)N2CCCc3ccccc32)s1)c1ccccc1,0.1,74.9*,75.2*,92.2*
COc1ccc(NS(=O)(=O)c2ccc(SC)cc2)cc1,1,23.5,-5.4,2.3
COc1cccc(-c2cc(C(=O)N3CCCCCC3)no2)c1,0.4,31.6,-7.8,62.0*
CO/N=C/NC(=O)c1c(OC)ccnc1Oc1cccc(C(F)(F)F)c1,1,10.4,1.2,-3.0
O=C(/C=C/Nc1ccc(S(=O)(=O)Nc2ncccn2)cc1)c1cccs1,·,3.5,8.7,·
CN(C)c1cccc(-c2nnc(SCCCC#N)o2)c1,0.4,20.1,14.4,55.5*
Brc1ccc(OCc2cn3ccccc3n2)cc1,0.2,25.1,45.1,76.8*
SMILES,FLuc act counter,PPC-1+TRAIL kill,TRAIL sens C8,FLuc inhib CS
Cc1ccccc1CNc1ccc(C(CC(N)=O)NC(=O)c2ccc(Br)cc2)cc1[N+](=O)[O-] (centres undefined),·,4.5,4.2,·
Cc1ccc(-c2nc(NC(=O)c3nn(C)cc3[N+](=O)[O-])sc2C)cc1,1.1,33.8,92.6*,-6.3
O=C(COC(=O)c1ccccc1)NC1CCCCCC1,·,·,4.3,·
Cc1ccc(S(=O)(=O)N[C@H](C(=O)Oc2ccc3c(C(F)(F)F)cc(=O)oc3c2)c2ccccc2)cc1,1.1,2.7,-7.9,-6.5
Cc1ccc(C(=O)NCc2ccc(F)cc2)cc1NC1=NC2CS(=O)(=O)CC2S1 (centres undefined),·,·,9.5,·
O=C(N/N=C/c1cc(Br)ccc1O)C(c1ccncc1)N1CCOCC1 (centres undefined),1.1,18.6,53.0*,-5.5
COc1ccc(CNc2ccc(S(=O)(=O)N3CCN(C)CC3)cn2)cc1OC,·,·,4.3,·
CCCc1cc(=O)[nH]c(SCC(=O)Nc2sc(C(N)=O)c(C)c2C(=O)OCCOC)n1,·,·,85.2*,·
CC(=O)C(C(C)=O)C(NC(=O)c1cccnc1)(C(F)(F)F)C(F)(F)F,1,17.3,-7.3,-0.1
O=C(O)c1ccc(/C=C/c2nc3ccccc3c(=O)[nH]2)cc1,·,·,3.6,·
CCOC(=O)c1c(C)oc(=O)c(CC)c1O,·,·,-0.4,·
O=C(CSc1nnc(NC(=O)c2ccccc2)s1)NCc1ccco1,·,·,61.2*,·
O=C(c1cc(-c2ccc(Cl)cc2Cl)on1)N1CCCC1,·,·,66.5*,·
Cn1c(SCC(=O)NCCc2ccccc2)nc2c([nH]c3ccccc32)c1=O,1,-3.5,-12.4,0.5
CN(C)c1ccc(/C=N/N=C/c2ccccc2O)cc1,0.6,16.2,23.2,36.7
Clc1ccc(-c2nc(-c3cnccn3)no2)cc1,·,25.3,52.8*,·
